Results from ChEMBL document CHEMBL5108074 (J Med Chem, 2022).

What was measured:
[1] = target: Trypsin (Homo sapiens, UniProt P07477+P07478+P35030); assay: Inhibition of human trypsin preincubated for 5 mins followed by substrate addition by fluorometer analysis; assay type: protein assay
Method in brief: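 Human proteases, typically purified from plasma, preincubated with compound for 5 min. A protease-specific fluorogenic substrate was then added and cleavage followed kinetically on a fluorometer. IC50 from a four-parameter logistic fit to the normalized rate of fluorescence increase.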

[2] = target: Cytochrome P450 2C19 (Homo sapiens, UniProt P33261); assay: Inhibition of CYP2C19 in human liver microsomes assessed as reduction in 4-hydroxymephenytoin metabolite formation incubated for 30 mins in presence of NADPH by LC-MS/MS analysis; assay type: ADME, Microsome
[3] = Volume of distribution at steady state in Beagle dog at 1 mg/kg, po and 1 mg/kg, iv measured upto 24 hrs by LC-MS analysis; assay type: ADME, organism-based, Canis lupus familiaris; conditions: in vivo
[4] = target: Coagulation factor XII (Homo sapiens, UniProt P00748); assay: Inhibition of human factor 12a preincubated for 5 mins followed by substrate addition by fluorometer analysis
Method in brief: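 Each protease (commercial, typically purified from human plasma) was preincubated with inhibitor for 5 min, then a fluorogenic substrate specific to that enzyme was added. Cleavage was followed kinetically by fluorometry. IC50 came from a four-parameter logistic fit to the normalized rate of fluorescence increase.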

[5] = target: T1, Cytochrome P450 1A2 (Homo sapiens, UniProt P05177); assay: Inhibition of CYP1A2 in human liver microsomes assessed as reduction in acetaminophen metabolite formation incubated for 30 mins in presence of NADPH by LC-MS/MS analysis; assay type: ADME, Microsome
T1 sequence (P05177 whole entry): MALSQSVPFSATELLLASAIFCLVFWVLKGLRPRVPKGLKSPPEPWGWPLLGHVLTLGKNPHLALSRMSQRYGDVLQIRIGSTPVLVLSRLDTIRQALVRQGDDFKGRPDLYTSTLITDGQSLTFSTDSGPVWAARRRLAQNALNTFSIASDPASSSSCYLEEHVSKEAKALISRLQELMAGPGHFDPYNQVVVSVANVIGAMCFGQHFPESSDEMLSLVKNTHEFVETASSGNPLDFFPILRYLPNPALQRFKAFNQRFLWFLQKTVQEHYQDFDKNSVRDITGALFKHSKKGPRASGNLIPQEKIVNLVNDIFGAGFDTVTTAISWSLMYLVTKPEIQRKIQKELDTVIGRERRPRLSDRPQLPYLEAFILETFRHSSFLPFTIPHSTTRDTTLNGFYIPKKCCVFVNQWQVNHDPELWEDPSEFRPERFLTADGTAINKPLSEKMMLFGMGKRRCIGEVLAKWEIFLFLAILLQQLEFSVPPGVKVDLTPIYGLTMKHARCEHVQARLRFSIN

[6] = target: Cytochrome P450 3A4 (Homo sapiens, UniProt P08684); assay: Inhibition of CYP3A4 in human liver microsomes assessed as reduction in 6beta-hydroxytestosterone metabolite formation using testosterone as substrate incubated for 30 mins in presence of NADPH by LC-MS/MS analysis; assay type: ADME, Microsome
Chain of Cytochrome P450 3A4 (P08684 whole entry): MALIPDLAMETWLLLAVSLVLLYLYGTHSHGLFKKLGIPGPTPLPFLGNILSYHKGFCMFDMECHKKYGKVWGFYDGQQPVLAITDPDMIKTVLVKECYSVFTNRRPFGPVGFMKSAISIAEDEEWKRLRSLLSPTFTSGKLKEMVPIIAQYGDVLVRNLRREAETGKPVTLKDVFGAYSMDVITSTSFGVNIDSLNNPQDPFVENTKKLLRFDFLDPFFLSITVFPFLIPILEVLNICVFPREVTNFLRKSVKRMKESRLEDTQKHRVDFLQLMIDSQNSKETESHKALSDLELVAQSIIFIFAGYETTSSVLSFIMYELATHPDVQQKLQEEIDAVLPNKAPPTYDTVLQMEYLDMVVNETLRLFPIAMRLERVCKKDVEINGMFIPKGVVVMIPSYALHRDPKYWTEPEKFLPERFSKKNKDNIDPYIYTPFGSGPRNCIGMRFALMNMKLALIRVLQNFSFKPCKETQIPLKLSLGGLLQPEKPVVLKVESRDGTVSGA

Chain of Coagulation factor XII (P00748 20-372 limits assumed): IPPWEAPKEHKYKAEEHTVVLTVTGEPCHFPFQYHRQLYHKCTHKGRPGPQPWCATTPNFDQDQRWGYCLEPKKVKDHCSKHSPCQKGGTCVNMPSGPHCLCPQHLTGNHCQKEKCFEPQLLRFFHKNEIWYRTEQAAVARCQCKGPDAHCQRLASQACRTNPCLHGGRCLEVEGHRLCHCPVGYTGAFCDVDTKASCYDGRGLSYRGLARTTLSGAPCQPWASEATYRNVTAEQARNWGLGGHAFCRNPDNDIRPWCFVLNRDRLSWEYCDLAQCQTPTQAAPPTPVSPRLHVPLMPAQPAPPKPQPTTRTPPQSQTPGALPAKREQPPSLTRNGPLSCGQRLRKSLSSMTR
Chain of Coagulation factor XII (P00748 373-615 limits assumed): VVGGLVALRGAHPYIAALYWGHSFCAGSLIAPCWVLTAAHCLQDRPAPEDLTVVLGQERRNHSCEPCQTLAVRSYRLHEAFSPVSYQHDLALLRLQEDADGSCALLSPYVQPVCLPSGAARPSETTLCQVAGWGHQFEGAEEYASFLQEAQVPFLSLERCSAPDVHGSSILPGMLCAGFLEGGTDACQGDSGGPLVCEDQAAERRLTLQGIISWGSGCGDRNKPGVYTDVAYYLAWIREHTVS
Chain of Cytochrome P450 2C19 (P33261 whole entry): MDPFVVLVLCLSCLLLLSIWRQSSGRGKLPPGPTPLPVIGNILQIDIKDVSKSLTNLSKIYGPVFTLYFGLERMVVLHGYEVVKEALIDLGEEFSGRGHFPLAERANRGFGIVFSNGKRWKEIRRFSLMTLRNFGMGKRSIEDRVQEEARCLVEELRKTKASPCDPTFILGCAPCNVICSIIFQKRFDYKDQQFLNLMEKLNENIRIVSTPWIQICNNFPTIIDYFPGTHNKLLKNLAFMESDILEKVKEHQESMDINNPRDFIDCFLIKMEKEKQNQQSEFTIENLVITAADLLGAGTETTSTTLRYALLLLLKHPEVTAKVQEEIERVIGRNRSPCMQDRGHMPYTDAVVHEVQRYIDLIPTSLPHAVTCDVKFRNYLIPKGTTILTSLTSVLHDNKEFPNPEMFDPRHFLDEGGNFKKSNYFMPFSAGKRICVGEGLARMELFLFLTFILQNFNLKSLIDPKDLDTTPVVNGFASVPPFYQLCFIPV

Compound: COCc1nn(Cc2ccc(Cn3ccccc3=O)cc2)cc1C(=O)NCc1nccc(OC)c1F [SEBETRALSTAT]
- IC50 [1]: > 40 µM
- IC50 [2]: > 25 µM
- Vdss [3]: 0.65 L/kg
- IC50 [4]: > 40 µM
- IC50 [5]: > 25 µM
- IC50 [6]: > 25 µM
